In ChEMBL document CHEMBL3616436, “Synthesis, cytotoxicity and antimicrobial activity of thiourea derivatives incorporating 3-(trifluoromethyl)phenyl moiety” (Eur J Med Chem, 2015):
In brackets after ≈: the same amount, converted by molar mass. Activity calls are given as the source filed them. The calls are words filed in the database; no cut-off is given here.

Experiments:
Staphylococcus aureus [1] = assay: Antimicrobial activity against Staphylococcus aureus ATCC 29213 after 18 hrs by twofold serial microdilution method; type: functional; details: ATCC 29213, 18 h
Bacillus cereus = assay: Antimicrobial activity against Bacillus cereus ATCC 11778 at 400 ug after 18 hrs by disc-diffusion method; type: functional; details: ATCC 11778, 18 h, read-out: IZ
In short: (§1)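 Disc diffusion on Mueller-Hinton II agar per CLSI; 9 mm paper discs loaded with 400 µg compound from DMSO solution, dried, placed on agar; growth inhibition zone diameter read after 18 h at 35°C.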

[2] = tested on: Mycobacterium tuberculosis; assay: Antimycobacterial activity against Mycobacterium tuberculosis H37Rv ATCC 25618; type: functional
In short: (§2)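 Classical test-tube successive-dilution method in Youmans' modification of Proskauer and Beck liquid medium with 10% bovine serum. Inoculum came from 14-day cultures. DMSO stock was 10 mg/mL, diluted geometrically in medium. Tubes were incubated at 37 °C. Concentrations tested were 3.1, 6.2, 12.5, 25, 50 and 100 µg/ml. MIC is the minimum concentration inhibiting growth relative to compound-free tubes.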

[3] = tested on: Vesicular stomatitis virus; assay: Antiviral activity against Vesicular stomatitis virus ATCC VR 1540 infected in African green monkey Vero 76 cells assessed as reduction of virus-plaque formation after 2 days by crystal violet staining; type: functional, organism-based; details: ATCC VR 1540, Vero, 48 h
Coxsackievirus B5 = assay: Antiviral activity against Human coxsackievirus B5 ATCC VR-29 infected in African green monkey Vero 76 cells assessed as reduction of virus-plaque formation after 3 days by crystal violet staining; type: functional, organism-based; details: Enterovirus B, ATCC VR-29, Vero, 72 h
In short: (§3)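 Plaque reduction: Vero-76 at 2x10^5 cells/well grown to confluent monolayers, infected 2 h at 50–100 PFU/well; after removing unadsorbed virus, overlay of D-MEM, 1% inactivated FBS, 0.75% methylcellulose with or without serial compound dilutions; 3 days at 37°C, fixed and stained with crystal violet in 50% ethanol, plaques counted; EC50 by linear regression.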

[4] = tested on: Staphylococcus epidermidis; assay: Antimicrobial activity against Staphylococcus epidermidis ATCC 12228 after 18 hrs by twofold serial microdilution method; type: functional; details: ATCC 12228, 18 h
[5] = tested on: Human immunodeficiency virus 1; assay: Antiviral activity against HIV1 3B infected in human MT4 cells assessed as protection against virus-induced cytopathogenicity by MTT assay; type: functional, organism-based; details: Human immunodeficiency virus 1, 3B
Staphylococcus aureus [6] = assay: Antimicrobial activity against Staphylococcus aureus ATCC 25923 at 400 ug after 18 hrs by disc-diffusion method; type: functional; details: ATCC 25923, 18 h, read-out: IZ; in short: as §1
Staphylococcus aureus [7] = assay: Antimicrobial activity against Staphylococcus aureus ATCC 6538 at 400 ug after 18 hrs by disc-diffusion method; type: functional; details: ATCC 6538, 18 h, read-out: IZ; in short: as §1
Micrococcus luteus [8] = assay: Antimicrobial activity against Micrococcus luteus ATCC 10240 at 400 ug after 18 hrs by disc-diffusion method; type: functional; details: ATCC 10240, 18 h, read-out: IZ; in short: as §1
[9] = Cytotoxicity against human MT4 cells; type: cell-based
Vaccinia virus = assay: Antiviral activity against Human Vaccinia virus ATCC VR-1549 infected in African green monkey Vero 76 cells assessed as reduction of virus-plaque formation after 3 days by crystal violet staining; type: functional, organism-based; details: Orthopoxvirus vaccinia, ATCC VR-1549, Vero, 72 h
[10] = Antiviral activity against Bovine viral diarrhea virus 1-NADL ATCC VR-534 infected in MDBK cells assessed as protection against virus-induced cytopathogenicity after 3 to 4 days by MTT assay; type: functional, cell-based; details: Bovine viral diarrhea virus isolates and strains, ATCC VR-534, MDBK
In short: (§4)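 Cells seeded in 96-well plates (BHK 5x10^4, MDBK 3x10^4 cells/well), grown overnight to confluence, infected at m.o.i. 0.01 (BHK for Reo-1, MDBK for BVDV); serial compound dilutions in maintenance medium with 0.5% inactivated FBS added after 1 h; viability by MTT after 3–4 days at 37°C; EC50 for 50% protection by linear regression.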

Staphylococcus aureus [11] = assay: Antimicrobial activity against Staphylococcus aureus NCTC 4163 at 400 ug after 18 hrs by disc-diffusion method; type: functional; details: NCTC 4163, 18 h, read-out: IZ; in short: as §1
[12] = tested on: Staphylococcus epidermidis; assay: Antimicrobial activity against Staphylococcus epidermidis ATCC 35984 at 400 ug after 18 hrs by disc-diffusion method; type: functional; details: ATCC 35984, 18 h, read-out: IZ; in short: as §1
[13] = tested on: Staphylococcus epidermidis; assay: Antimicrobial activity against Staphylococcus epidermidis ATCC 35984 after 18 hrs by twofold serial microdilution method; type: functional; details: ATCC 35984, 18 h
[14] = Cytotoxicity against BHK cells assessed as cell viability after 48 to 96 hrs by MTT assay; type: cell-based, Mesocricetus auratus; details: hamster
Staphylococcus aureus [15] = assay: Antimicrobial activity against Staphylococcus aureus ATCC 29213 at 400 ug after 18 hrs by disc-diffusion method; type: functional; details: ATCC 29213, 18 h, read-out: IZ; in short: as §1
Bacillus subtilis = assay: Antimicrobial activity against Bacillus subtilis ATCC 6633 at 400 ug after 18 hrs by disc-diffusion method; type: functional; details: ATCC 6633, 18 h, read-out: IZ; in short: as §1
Proteus vulgaris = assay: Antimicrobial activity against Proteus vulgaris NCTC 4635 at 400 ug after 18 hrs by disc-diffusion method; type: functional; details: NCTC 4635, 18 h, read-out: IZ; in short: as §1
Enterococcus faecalis = assay: Antimicrobial activity against Enterococcus faecalis ATCC 29212 at 400 ug after 18 hrs by disc-diffusion method; type: functional; details: ATCC 29212, 18 h, read-out: IZ; in short: as §1
Staphylococcus aureus [16] = assay: Antimicrobial activity against Staphylococcus aureus ATCC 25923 after 18 hrs by twofold serial microdilution method; type: functional; details: ATCC 25923, 18 h
Enterococcus hirae = assay: Antimicrobial activity against Enterococcus hirae ATCC 10541 at 400 ug after 18 hrs by disc-diffusion method; type: functional; in short: as §1
[17] = Cytotoxicity against African green monkey Vero 76 cells assessed as cell viability after 48 to 96 hrs by crystal violet staining; type: cell-based; details: chlorocebus sabaeus
Human alphaherpesvirus 1 = assay: Antiviral activity against Human herpesvirus 1 KOS ATCC VR-1493 infected in African green monkey Vero 76 cells assessed as reduction of virus-plaque formation after 3 days by crystal violet staining; type: functional, organism-based; details: Human alphaherpesvirus 1, KOS ATCC VR1493, Vero, 72 h; in short: as §3
[18] = Cytotoxicity against bovine MDBK cells assessed as cell viability after 48 to 96 hrs by MTT assay; type: cell-based, Bos taurus; details: cattle
Yellow fever virus = assay: Antiviral activity against Yellow fever virus 17D infected in BHK cells assessed as protection against virus-induced cytopathogenicity after 3 to 4 days by MTT assay; type: functional, cell-based
Staphylococcus aureus [19] = assay: Antimicrobial activity against Staphylococcus aureus NCTC 4163 after 18 hrs by twofold serial microdilution method; type: functional; details: NCTC 4163, 18 h
Staphylococcus aureus [20] = assay: Antimicrobial activity against Staphylococcus aureus ATCC 6538 after 18 hrs by twofold serial microdilution method; type: functional; details: ATCC 6538, 18 h
[21] = tested on: Mycobacterium tuberculosis; assay: Antimycobacterial activity against drug-sensitive Mycobacterium tuberculosis Spec. 192; type: functional; in short: as §2
[22] = tested on: Staphylococcus epidermidis; assay: Antimicrobial activity against Staphylococcus epidermidis ATCC 12228 at 400 ug after 18 hrs by disc-diffusion method; type: functional; details: ATCC 12228, 18 h, read-out: IZ; in short: as §1
Poliovirus 1 = assay: Antiviral activity against Poliovirus type 1 ATCC VR-1562 infected in African green monkey Vero 76 cells assessed as reduction of virus-plaque formation after 2 days by crystal violet staining; type: functional, organism-based; details: Enterovirus C, ATCC VR-1562, Vero, 48 h
[23] = tested on: Mammalian orthoreovirus 1; assay: Antiviral activity against Reovirus type-1 ATCC VR-214 infected in BHK cells assessed as protection against virus-induced cytopathogenicity after 3 to 4 days by MTT assay; type: functional, cell-based; details: Mammalian orthoreovirus 1, ATCC VR-214, BHK; in short: as §4
Micrococcus luteus [24] = assay: Antimicrobial activity against Micrococcus luteus ATCC 9341 at 400 ug after 18 hrs by disc-diffusion method; type: functional; details: ATCC 9341, 18 h, read-out: IZ; in short: as §1

Row | SMILES | MIC (Staphylococcus aureus [1]) | zone of inhibition at 400 µg/disc (Bacillus cereus) | MIC [2] | EC50 [3] | EC50 (Coxsackievirus B5) | MIC [4] | EC50 [5] | zone of inhibition at 400 µg/disc (Staphylococcus aureus [6]) | zone of inhibition at 400 µg/disc (Staphylococcus aureus [7]) | zone of inhibition at 400 µg/disc (Micrococcus luteus [8]) | CC50 [9] | EC50 (Vaccinia virus) | EC50 [10] | zone of inhibition at 400 µg/disc (Staphylococcus aureus [11]) | zone of inhibition at 400 µg/disc [12] | MIC [13] | CC50 [14] | CC50 [17] | EC50 (Poliovirus 1) | EC50 [23] | also measured
1 | FC(F)(F)c1cccc(NC(=S)Nc2ccccc2)c1 | 16 µg/mL (≈ 54 µM) | 22 mm | 50 µg/mL (≈ 169 µM) | > 39 µM | > 39 µM | 32 µg/mL (≈ 108 µM) | > 39 µM | 23 mm | 21 mm | 22 mm | 39 µM | > 39 µM | > 49 µM | 24 mm | 23 mm | 16 µg/mL (≈ 54 µM) | 41 µM | 39 µM | > 39 µM | > 41 µM | zone of inhibition at 400 µg/disc (Staphylococcus aureus [15]): 23 mm; zone of inhibition at 400 µg/disc (Bacillus subtilis): 21 mm; zone of inhibition at 400 µg/disc (Proteus vulgaris): 11 mm; zone of inhibition at 400 µg/disc (Enterococcus faecalis): 15 mm; MIC (Staphylococcus aureus [16]): 16 µg/mL (≈ 54 µM); zone of inhibition at 400 µg/disc (Enterococcus hirae; ATCC 10541, 18 h, read-out: IZ): 25 mm; EC50 (Human alphaherpesvirus 1): > 39 µM; CC50 [18]: 49 µM; EC50 (Yellow fever virus): > 41 µM; MIC (Staphylococcus aureus [19]): 16 µg/mL (≈ 54 µM); MIC (Staphylococcus aureus [20]): 16 µg/mL (≈ 54 µM); MIC [21]: 50 µg/mL (≈ 169 µM); zone of inhibition at 400 µg/disc [22]: 23 mm; zone of inhibition at 400 µg/disc (Micrococcus luteus [24]): 24 mm
2 | C[C@@]1(O)[C@H](O)[C@@H](CO)O[C@H]1n1ccc(N)nc1=O |  |  |  |  | 18 µM |  |  |  |  |  |  |  |  |  |  |  | > 10 µM | > 100 µM | 7.3 µM | 16 µM | 
3 | Fc1ccccc1NC(=S)Nc1cccc(C(F)(F)F)c1 | 16 µg/mL (≈ 50.9 µM) | 18 mm | 100 µg/mL (≈ 318 µM) | > 64 µM | > 64 µM | 16 µg/mL (≈ 50.9 µM) | > 47 µM | 19 mm | 21 mm | 23 mm | 47 µM | > 64 µM | > 100 µM | 18 mm | 20 mm | 32 µg/mL (≈ 102 µM) | 54 µM | 64 µM | > 64 µM | > 54 µM | zone of inhibition at 400 µg/disc (Staphylococcus aureus [15]): 19 mm; zone of inhibition at 400 µg/disc (Bacillus subtilis): 20 mm; zone of inhibition at 400 µg/disc (Proteus vulgaris): 11 mm; zone of inhibition at 400 µg/disc (Enterococcus faecalis): 13 mm; MIC (Staphylococcus aureus [16]): 16 µg/mL (≈ 50.9 µM); inhibition zone (IZ) (Enterococcus hirae): inactive; EC50 (Human alphaherpesvirus 1): > 64 µM; CC50 [18]: > 100 µM; EC50 (Yellow fever virus): > 54 µM; MIC (Staphylococcus aureus [19]): 16 µg/mL (≈ 50.9 µM); MIC (Staphylococcus aureus [20]): 16 µg/mL (≈ 50.9 µM); MIC [21]: 100 µg/mL (≈ 318 µM); zone of inhibition at 400 µg/disc [22]: 20 mm; zone of inhibition at 400 µg/disc (Micrococcus luteus [24]): 21 mm
